# ChEMBL document CHEMBL1671780, “Analogues of σ receptor ligand 1-cyclohexyl-4-[3-(5-methoxy-1,2,3,4-tetrahydronaphthalen-1-yl)propyl]piperazine (PB28) with added polar functionality and reduced lipophilicity for potential use as positron emission tomography radiotracers” (J Med Chem, 2011)
# Assays:
# [1] = Displacement of [3H]DTG from sigma 2 receptor in Wistar Hannover rat liver membrane in presence of (+)-pentazocine; format: cell membranes
# [2] = Inhibition of P-gp in MDCK-MDR1 cells by calcein-AM assay; format: cell-based, Canis lupus familiaris
# Procedure, shortened: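 MDCK-MDR1 cells overexpressing P-gp, grown in high-glucose DMEM with 10% FBS, were seeded at 50 000 cells/well and left overnight to reach confluence. Compound preincubated 30 min at 37 °C, then calcein-AM (2.5 μM final) added for a further 30 min. Cells washed with ice-cold PBS and fluorescence read at ex 485/em 535 nm relative to untreated cells. EC50 fitted from % fluorescence increase versus log dose.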
# [3] = test system: SK-N-SH; assay: Antiproliferative activity against human SK-N-SH cells after 48 hts by MTT assay; format: functional, cell-based
# Procedure, shortened: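 SK-N-SH neuroblastoma cells grown in RPMI 1640 with 10% FBS, glutamine, pyruvate and nonessential amino acids at 37 °C, 5% CO2. Seeded at 30 000 cells/well, then exposed next day to drug (0.1 μM-100 μM; solvent controls included). MTT 0.5 mg/mL added for 3 h at 37 °C after 48 h exposure, formazan dissolved in DMSO, absorbance read at 570 and 630 nm. EC50 from nonlinear curve fitting; means of ≥2 experiments.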
# [4] = target: Sigma non-opioid intracellular receptor 1 (Cavia porcellus) (UniProt Q60492); assay: Displacement of [3H]-(+)-pentazocine from sigma 1 receptor in Dunkin guinea pig brain membrane without cerebellum at 10^-12M; format: cell membranes
# Sequence of Sigma non-opioid intracellular receptor 1 (Cavia porcellus) (Q60492 whole entry): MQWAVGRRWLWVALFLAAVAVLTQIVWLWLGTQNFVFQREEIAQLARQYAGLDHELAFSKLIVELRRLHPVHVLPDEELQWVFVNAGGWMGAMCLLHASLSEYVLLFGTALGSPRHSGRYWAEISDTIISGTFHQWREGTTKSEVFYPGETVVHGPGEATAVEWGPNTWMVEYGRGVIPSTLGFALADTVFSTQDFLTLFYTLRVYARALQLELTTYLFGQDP
# Procedure, shortened: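 σ1 binding with (+)-[3H]-pentazocine on guinea pig brain membranes lacking cerebellum; percent inhibition of specific binding recorded at a single 10-12 M test concentration. Means of ≥3 separate experiments.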
# [5] = Lipophilicity, log P of the compound; format: physicochemical; details: octanol/water
# [6] = Octanol-aqueous phases partition coefficient, log D of the compound at pH 7.4; format: physicochemical; details: octanol/aqueous phase
# [7] = target: Sigma non-opioid intracellular receptor 1 (Cavia porcellus, UniProt Q60492); assay: Displacement of [3H]-(+)-pentazocine from sigma 1 receptor in Dunkin guinea pig brain membrane without cerebellum; format: cell membranes
# Sequence of Sigma non-opioid intracellular receptor 1 (Q60492 whole entry): as above
# [8] = test system: SK-N-SH; assay: Antiproliferative activity against human SK-N-SH cells at 100 uM after 48 hts by MTT assay; format: functional
Structure (SMILES),Ki [1] [nM],EC50 [2] [nM],EC50 [3] [nM],inhibition [4] [%],logP [5],logD [6],Ki [7] [nM],inhibition at 100 µM [8] [%]
COc1cccc2c1CCCC2N(C)CCN1CCN(C2CCCCC2)CC1 (racemic),15.3,8800,–,–,4.83,1.83,4.17,82
COc1cccc2c1CCC[C@H]2NCCN1CCN(C2CCCCC2)CC1,14.4,9800,–,–,–,–,13.6,31
COc1cccc2c1CCC[C@@H]2NCCN1CCN(C2CCCCC2)CC1,8.52,3200,–,–,–,–,23.3,33
COc1cccc2c1CCCC2OCCN1CCN(C2CCCCC2)CC1 (racemic),9.03,2400,–,–,–,–,3.9,72
COc1cccc2c1CCC[C@H]2OCCN1CCN(C2CCCCC2)CC1,11.1,5300,–,–,–,–,2.17,91
COc1cccc2c(NCCN3CCN(C4CCCCC4)CC3)cccc12,18.5,3600,44000,–,4.08,2.88,5.44,–
COc1cccc2c1CCCC2NCCN1CCN(C2CCCCC2)CC1 (racemic),8.49,10000,–,–,3.05,0.89,23.9,48
COc1cccc2c(NC(=O)CN3CCN(C4CCCCC4)CC3)cccc12,23.2,9100,–,–,3.44,2.18,42.6,75
COc1cccc2c1CCCC2NC(=O)CN1CCN(C2CCCCC2)CC1 (racemic),13.3,8800,–,–,3.69,2.38,12.6,68
COc1cccc2c1OCCC2CCCN1CCN(C2CCCCC2)CC1 (racemic),9.72,5200,–,–,–,–,12.5,100
COc1cccc2c1CCC[C@H]2NC(=O)CN1CCN(C2CCCCC2)CC1,10.1,6600,–,–,–,–,20.4,100

# Now those with a lower Ki [1], led by results:
Ki [1] [nM],EC50 [2] [nM],EC50 [3] [nM],inhibition [4] [%],logP [5],logD [6],Ki [7] [nM],Structure (SMILES),inhibition at 100 µM [8] [%]
1.18,3800,9370,–,–,–,–,COc1cccc2c1CCC[C@H]2CCCN1CCN(C2CCCCC2)CC1,–
2.4,3400,41600,65,3.94,2.88,–,COc1cccc2c(OCCN3CCN(C4CCCCC4)CC3)cccc12,–
5.92,8100,–,–,–,–,94.6,COc1cccc2c1CCC[C@@H]2NC(=O)CN1CCN(C2CCCCC2)CC1,100
0.49,4400,9070,–,–,–,–,COc1cccc2c1CCC[C@@H]2CCCN1CCN(C2CCCCC2)CC1,–
0.68,3000,9040,–,5.08,3.99,–,COc1cccc2c1CCCC2CCCN1CCN(C2CCCCC2)CC1 (racemic),–
4.71,1700,–,–,–,–,3.24,COc1cccc2c1CCC[C@@H]2OCCN1CCN(C2CCCCC2)CC1,93
